# Legend:
# [1] = Selectivity ratio of IC50 for electric eel AChE to IC50 for equine serum BuChE
# Butyrylcholinesterase = Butyrylcholinesterase (Equus caballus, UniProt Q9N1N9); assay: Inhibition of equine serum BuChE by Ellman's assay
# Method in brief: (§1)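 Ellman photometric assay with electric eel AChE (type VI-S) or equine serum BChE (enzyme solution 2.5 U/mL) in phosphate buffer, pH 8.0. Enzyme and inhibitor stand together for 5 min, then DTNB is added. The reaction starts with acetylthiocholine (AChE) or butyrylthiocholine (BChE), and A412 is read 2.5 min later at 25 °C. At least five concentrations (highest 10^-4 M final) are run in triplicate. Percent activity versus the no-inhibitor reference is plotted against log concentration; each value is the mean of ≥3 independent runs.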
# Acetylcholinesterase = Acetylcholinesterase (Electrophorus electricus, UniProt O42275); assay: Inhibition of electric eel AChE type 6S by Ellman's assay
# Chain of Acetylcholinesterase (O42275 whole entry): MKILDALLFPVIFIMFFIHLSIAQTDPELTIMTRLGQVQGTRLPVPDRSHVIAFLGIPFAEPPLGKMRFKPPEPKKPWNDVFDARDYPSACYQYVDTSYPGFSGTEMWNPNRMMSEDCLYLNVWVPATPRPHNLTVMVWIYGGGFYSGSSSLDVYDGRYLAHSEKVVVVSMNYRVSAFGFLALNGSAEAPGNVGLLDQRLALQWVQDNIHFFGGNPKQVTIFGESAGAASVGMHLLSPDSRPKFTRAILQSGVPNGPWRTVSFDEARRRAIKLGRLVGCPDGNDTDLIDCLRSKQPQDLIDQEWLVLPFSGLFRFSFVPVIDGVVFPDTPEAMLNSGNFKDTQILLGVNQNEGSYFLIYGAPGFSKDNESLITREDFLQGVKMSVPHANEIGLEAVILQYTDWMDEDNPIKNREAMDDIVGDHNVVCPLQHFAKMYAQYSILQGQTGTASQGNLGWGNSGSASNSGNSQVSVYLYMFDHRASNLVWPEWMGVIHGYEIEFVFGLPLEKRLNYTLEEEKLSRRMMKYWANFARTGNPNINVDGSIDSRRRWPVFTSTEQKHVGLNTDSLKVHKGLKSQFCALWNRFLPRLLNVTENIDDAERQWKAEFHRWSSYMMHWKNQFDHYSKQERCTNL
# [2] = Antioxidant scavenging activity against AAPH-induced peroxyl radical assessed as trolox equivalent per uM of compound by ORAC-fluorescein assay; format: physicochemical
# Method in brief: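 Peroxyl radicals generated by AAPH (12 mM final) at 37 °C in 75 mM phosphate buffer pH 7.4. Sample (0.5–10 µM) was preincubated 15 min with fluorescein (300 nM final), then AAPH added. Fluorescence (ex 485/em 535 nm) read every 60 s for 90 min. Net AUC vs blank was calibrated against Trolox (1–8 µM final). Each run fourfold, at least four independent runs.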
# [3] = Cytotoxicity against mouse brain N11 cells from by MTT assay; format: cell-based
# Method in brief: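 N11 microglia (embryonic mouse brain, retrovirus-immortalized) were kept in DMEM with 10% heat-inactivated FCS and 2 mM glutamine. Cells were seeded at 5×10³/well and grown 24 h, then exposed 24 h to compound or solvent in phenol-red-free medium with 1% FCS.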
# [4] = target: Acetylcholinesterase (Electrophorus electricus) (UniProt O42275); assay: Inhibition of electric eel AChE at 10 uM by Ellman's assay; method in brief: as §1
# Chain of Acetylcholinesterase (Electrophorus electricus) (O42275 24-633 limits assumed): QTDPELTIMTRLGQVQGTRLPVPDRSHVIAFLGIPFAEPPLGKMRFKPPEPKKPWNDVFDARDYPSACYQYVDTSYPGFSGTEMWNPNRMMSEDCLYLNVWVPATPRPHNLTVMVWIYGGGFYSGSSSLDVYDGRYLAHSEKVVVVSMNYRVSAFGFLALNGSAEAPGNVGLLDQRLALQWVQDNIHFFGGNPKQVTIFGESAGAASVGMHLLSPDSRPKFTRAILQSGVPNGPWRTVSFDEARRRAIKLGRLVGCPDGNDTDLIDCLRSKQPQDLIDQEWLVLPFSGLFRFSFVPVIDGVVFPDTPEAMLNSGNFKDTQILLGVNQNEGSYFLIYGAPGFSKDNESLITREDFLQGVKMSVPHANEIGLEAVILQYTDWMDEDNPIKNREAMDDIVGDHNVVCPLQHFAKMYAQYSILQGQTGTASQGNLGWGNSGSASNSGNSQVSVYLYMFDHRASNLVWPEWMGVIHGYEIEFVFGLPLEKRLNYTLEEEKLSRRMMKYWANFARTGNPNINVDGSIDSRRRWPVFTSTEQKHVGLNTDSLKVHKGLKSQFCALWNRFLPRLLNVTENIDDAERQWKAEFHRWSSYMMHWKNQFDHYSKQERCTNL
# Chain of Butyrylcholinesterase (Q9N1N9 whole entry): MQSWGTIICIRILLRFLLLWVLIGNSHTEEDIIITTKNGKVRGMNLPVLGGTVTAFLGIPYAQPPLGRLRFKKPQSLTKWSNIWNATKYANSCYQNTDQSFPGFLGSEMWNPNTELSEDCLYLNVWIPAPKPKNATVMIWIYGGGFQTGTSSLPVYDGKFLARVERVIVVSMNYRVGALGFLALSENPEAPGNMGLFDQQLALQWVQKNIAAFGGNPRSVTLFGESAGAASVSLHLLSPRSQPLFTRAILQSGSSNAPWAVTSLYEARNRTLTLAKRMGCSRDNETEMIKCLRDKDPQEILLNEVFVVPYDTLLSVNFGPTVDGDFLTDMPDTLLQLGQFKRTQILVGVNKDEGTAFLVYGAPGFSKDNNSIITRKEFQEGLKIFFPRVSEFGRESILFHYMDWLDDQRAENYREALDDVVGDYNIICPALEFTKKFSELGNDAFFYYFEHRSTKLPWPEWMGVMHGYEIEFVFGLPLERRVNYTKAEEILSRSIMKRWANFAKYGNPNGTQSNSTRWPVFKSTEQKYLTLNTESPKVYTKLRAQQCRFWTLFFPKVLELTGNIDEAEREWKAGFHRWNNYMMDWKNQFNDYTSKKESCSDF
SMILES,Ratio IC50 [1],IC50 (Butyrylcholinesterase) [nM],IC50 (Acetylcholinesterase) [nM],Activity [2],IC50 [3] [nM],inhibition [4] [%]
CCCC/N=c1/c2ccc(Cl)cc2nc2n1CCC2,1.7,–,–,–,–,–
O=C(CCCCC1CCSS1)NCCCC/N=c1/c2ccc(Cl)cc2nc2n1CCC2 (stereo unspecified),27.1,170,4580,–,–,–
NCCCC/N=c1/c2ccc(Cl)cc2nc2n1CCC2,0.7,720,480,–,–,–
NCCCCCC/N=c1/c2ccc(Cl)cc2nc2n1CCC2,3.9,380,1490,0.2,6010,–
O=C(CCCCC1CCSS1)NCCCCCCC/N=c1/c2ccc(Cl)cc2nc2n1CCC2 (stereo unspecified),134,14,1940,–,–,–
O=C(CCCCC1CCSS1)NCCC/N=c1/c2ccc(Cl)cc2nc2n1CCC2 (stereo unspecified),1.1,2580,2840,0.8,7510,–
"O=C(O)CCCCC1CCSS1 (stereo not drawn) [LIPOIC ACID, ALPHA]",–,–,–,0.6,–,–
NCCC/N=c1/c2ccc(Cl)cc2nc2n1CCC2,1.9,10200,19000,–,–,–
NCCCCCCCC/N=c1/c2ccc(Cl)cc2nc2n1CCC2,10.7,12,130,0.1,6270,–
NCCCCCCCC/N=c1/c2ccccc2nc2n1CCCCCC2,73.9,46,3400,0.1,3740,–
O=C(CCCCC1CCSS1)NCCCCCCCC/N=c1/c2ccc(Cl)cc2nc2n1CCC2 (stereo unspecified),82,5.7,468,0.5,10200,–
O=C(CCCCC1CCSS1)NCCCCC/N=c1/c2ccc(Cl)cc2nc2n1CCC2 (stereo unspecified),83,53,4380,–,–,–
N=c1c2ccccc2nc2n1CCC2,1.8,–,–,–,–,–
O=C(CCCCC1CCSS1)NCCCCCCCC/N=c1/c2ccccc2nc2n1CCCCCC2 (stereo unspecified),> 5000,23,–,0.4,6540,< 10
O=C(CCCCC1CCSS1)NCCCCCC/N=c1/c2ccc(Cl)cc2nc2n1CCC2 (stereo unspecified),28.8,26,740,–,–,–
NCCCCCCC/N=c1/c2ccc(Cl)cc2nc2n1CCC2,5.7,710,4060,–,–,–
NCCCCC/N=c1/c2ccc(Cl)cc2nc2n1CCC2,0.9,190,170,–,–,–
Clc1ccc2/c(=N/CCCCCCCC/N=c3/c4ccc(Cl)cc4nc4n3CCC4)n3c(nc2c1)CCC3,–,45,50,–,–,–
c1ccc(C/N=c2/c3ccccc3nc3n2CCCCCCC3)cc1,–,1100,> 500000,–,–,–

# Source: ChEMBL document CHEMBL1149888 (Bioorg Med Chem, 2008)
